Experiment [1] has as its target T1, Ephrin type-B receptor 3 (Homo sapiens) (UniProt P54753).
T1 sequence (whole entry): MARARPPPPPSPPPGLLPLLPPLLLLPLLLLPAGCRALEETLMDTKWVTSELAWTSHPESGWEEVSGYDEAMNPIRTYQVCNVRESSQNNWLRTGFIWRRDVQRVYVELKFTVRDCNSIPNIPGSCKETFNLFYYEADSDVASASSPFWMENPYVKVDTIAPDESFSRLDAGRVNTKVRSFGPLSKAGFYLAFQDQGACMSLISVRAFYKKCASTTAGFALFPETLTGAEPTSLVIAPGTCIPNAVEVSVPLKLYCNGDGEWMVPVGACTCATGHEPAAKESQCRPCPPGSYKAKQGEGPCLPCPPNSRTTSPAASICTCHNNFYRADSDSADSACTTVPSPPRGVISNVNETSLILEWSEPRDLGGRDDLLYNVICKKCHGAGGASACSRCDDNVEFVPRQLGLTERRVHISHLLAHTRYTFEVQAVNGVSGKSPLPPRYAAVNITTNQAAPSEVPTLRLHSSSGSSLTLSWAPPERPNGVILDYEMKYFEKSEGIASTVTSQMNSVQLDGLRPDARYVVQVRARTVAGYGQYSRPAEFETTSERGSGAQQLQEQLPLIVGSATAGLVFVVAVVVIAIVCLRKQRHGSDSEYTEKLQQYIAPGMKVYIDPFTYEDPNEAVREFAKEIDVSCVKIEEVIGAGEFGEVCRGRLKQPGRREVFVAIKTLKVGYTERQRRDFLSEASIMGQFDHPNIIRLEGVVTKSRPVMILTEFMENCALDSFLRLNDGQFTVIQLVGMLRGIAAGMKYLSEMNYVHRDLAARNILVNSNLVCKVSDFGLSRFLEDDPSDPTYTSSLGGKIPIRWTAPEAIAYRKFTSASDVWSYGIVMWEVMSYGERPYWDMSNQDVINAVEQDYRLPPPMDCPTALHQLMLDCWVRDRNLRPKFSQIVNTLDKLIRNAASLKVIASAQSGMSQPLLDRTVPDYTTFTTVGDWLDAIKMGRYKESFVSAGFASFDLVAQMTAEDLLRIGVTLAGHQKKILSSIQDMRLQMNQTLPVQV
The experiment is described as follows: Inhibition of EPH-B3 (unknown origin) at 1 uM incubated for 30 mins in presence of [gamma-33P]ATP by multidrop micro reagent based assay relative to control.

In experiment [2] the target is T2, Dual specificity protein kinase TTK (Homo sapiens) (UniProt P33981).
T2 sequence (whole entry): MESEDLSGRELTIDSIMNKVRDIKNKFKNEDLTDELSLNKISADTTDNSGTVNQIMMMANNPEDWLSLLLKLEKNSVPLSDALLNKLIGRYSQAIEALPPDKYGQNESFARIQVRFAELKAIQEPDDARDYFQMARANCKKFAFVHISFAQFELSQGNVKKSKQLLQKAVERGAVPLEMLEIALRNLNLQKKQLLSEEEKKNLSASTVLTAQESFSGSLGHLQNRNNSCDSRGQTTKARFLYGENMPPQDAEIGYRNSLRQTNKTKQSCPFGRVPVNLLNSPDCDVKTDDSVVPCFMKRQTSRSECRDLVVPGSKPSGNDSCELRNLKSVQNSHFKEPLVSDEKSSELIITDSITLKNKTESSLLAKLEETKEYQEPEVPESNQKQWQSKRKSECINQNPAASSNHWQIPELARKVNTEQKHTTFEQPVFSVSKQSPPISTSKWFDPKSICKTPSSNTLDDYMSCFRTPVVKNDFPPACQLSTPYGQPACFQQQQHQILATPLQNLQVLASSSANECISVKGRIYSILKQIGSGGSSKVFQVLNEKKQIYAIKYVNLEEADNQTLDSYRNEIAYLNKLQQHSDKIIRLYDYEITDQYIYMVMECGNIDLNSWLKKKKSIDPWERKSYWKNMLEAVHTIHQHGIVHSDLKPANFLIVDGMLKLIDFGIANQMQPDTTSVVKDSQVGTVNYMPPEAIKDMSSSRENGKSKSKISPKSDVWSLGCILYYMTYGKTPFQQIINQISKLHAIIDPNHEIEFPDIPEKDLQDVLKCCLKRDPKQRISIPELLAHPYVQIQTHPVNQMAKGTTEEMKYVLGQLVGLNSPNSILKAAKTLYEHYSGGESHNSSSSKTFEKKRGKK
The experiment is described as follows: Inhibition of TTK (unknown origin) at 1 uM incubated for 30 mins in presence of [gamma-33P]ATP by multidrop micro reagent based assay relative to control; values are per cent of control.

The target of experiment [3] is T3, Serine/threonine-protein kinase STK11 (Homo sapiens) (UniProt Q15831).
T3 sequence (whole entry): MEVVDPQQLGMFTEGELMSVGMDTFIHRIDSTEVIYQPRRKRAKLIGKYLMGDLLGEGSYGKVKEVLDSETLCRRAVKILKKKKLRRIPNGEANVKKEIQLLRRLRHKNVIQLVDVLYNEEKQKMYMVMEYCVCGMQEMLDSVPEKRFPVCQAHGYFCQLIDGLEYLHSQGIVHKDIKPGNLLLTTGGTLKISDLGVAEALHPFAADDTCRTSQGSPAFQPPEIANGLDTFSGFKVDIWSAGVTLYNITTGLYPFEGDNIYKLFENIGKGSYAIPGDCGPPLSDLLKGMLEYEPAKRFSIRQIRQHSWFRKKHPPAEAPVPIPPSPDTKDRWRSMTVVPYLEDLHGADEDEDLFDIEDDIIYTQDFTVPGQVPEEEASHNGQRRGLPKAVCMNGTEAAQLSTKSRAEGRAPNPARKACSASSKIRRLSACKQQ
The experiment is described as follows: Inhibition of LKB1 (unknown origin) at 10 uM incubated for 30 mins in presence of [gamma-33P]ATP by multidrop micro reagent based assay relative to control; values are per cent of control.

The target of experiment [4] is T2, Dual specificity protein kinase TTK (Homo sapiens). The experiment is described as follows: Inhibition of TTK (unknown origin) at 10 uM incubated for 30 mins in presence of [gamma-33P]ATP by multidrop micro reagent based assay relative to control. Put shortly:
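Single-concentration screen across a panel of 85 protein kinases. Activity is expressed as a percentage of control incubations run without inhibitor.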

Each structure is given as a SMILES string.

In the case of `CC1=C(C(=O)Nc2cc3cn[nH]c3cc2F)C(c2ccc(C(F)(F)F)cc2)CC(=O)N1` (stereo not drawn), the inhibition in experiment [1] is 87%. Further, the residual activity in experiment [2] was found to be 83%. As to `Cc1cncc2cccc(S(=O)(=O)N3CCCNC[C@@H]3C)c12`, in experiment [1], the inhibition is 69%.

On to `C[C@@H](N)[C@H]1CC[C@H](C(=O)Nc2ccncc2)CC1`, for which the residual activity in experiment [3] turned out to be 52%. The inhibition in experiment [4] worked out at 73%. The matching figures for `O=S(=O)(c1cccc2cnccc12)N1CCCNCC1` [FASUDIL]: 33% and 73%. As to `CCn1c(-c2nonc2N)nc2cnc(Oc3cccc(NC(=O)c4ccc(OCCN5CCOCC5)cc4)c3)cc21` [GSK-269962A], the residual activity in experiment [2] is 69%.

In general, inhibition refers to the drop in the measured response relative to a control, in per cent. For orientation: residual activity means the activity still measured, relative to the control.

(Values after ChEMBL document CHEMBL5705888, “Substrate specificity and inhibitors of LRRK2, a protein kinase mutated in Parkinson's disease” (Biochem J, 2009).)
